The source of these data is ChEMBL document CHEMBL1157805, “Virtual screening, selection and development of a benzindolone structural scaffold for inhibition of lumazine synthase” (Bioorg Med Chem, 2010).

Substrate in data set [1]: O=C1Nc2ccc(S(=O)(=O)NCCCCCOP(=O)(O)O)c3cccc1c23
Kind of data set: (§1) Activity at Mycobacterium tuberculosis recombinant lumazine synthase after 30 mins by fluorescence assay. Put shortly:
(§2)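 Recombinant M. tuberculosis lumazine synthase (2 μM) in 100 mM Tris-HCl pH 7.0, 100 mM NaCl, 5 mM DTT, 2% DMSO. Dihydroxybutanone phosphate was fixed at 100 μM, pyrimidinedione substrate varied 3–100 μM, and inhibitor 0–200 μM. Reactions were started with the pyrimidinedione substrate. Lumazine formation was read at 408 nm for 30 min at 27 °C. Velocity–substrate data were fitted by nonlinear regression to alternative inhibition models.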

Substrate in data set [2]: O=C1Nc2ccc(S(=O)(=O)NCCCCCCOP(=O)(O)O)c3cccc1c23
Described as §1. Put shortly:
as §2

Substrate in data set [3]: CCOC(=O)C(=O)Nc1c(Cl)[nH]c(=O)[nH]c1=O
The data set is described as §1. The procedure, abridged: as §2

Substrate in data set [4]: O=C1Nc2ccc(S(=O)(=O)NCCCCOP(=O)(O)O)c3cccc1c23
Described as §1. Put shortly:
as §2

Substrate in data set [5]: O=C1Nc2ccc(S(=O)(=O)NCCCOP(=O)(O)O)c3cccc1c23
Described as §1. The procedure, abridged: as §2

Substrate in data set [6]: O=C1Nc2ccc(S(=O)(=O)NCCOP(=O)(O)O)c3cccc1c23
Described as §1. The procedure, abridged: as §2

B1: 6,7-dimethyl-8-ribityllumazine synthase (Mycobacterium tuberculosis), P9WHE9 (protein)
chain: MKGGAGVPDLPSLDASGVRLAIVASSWHGKICDALLDGARKVAAGCGLDDPTVVRVLGAIEIPVVAQELARNHDAVVALGVVIRGQTPHFDYVCDAVTQGLTRVSLDSSTPIANGVLTTNTEEQALDRAGLPTSAEDKGAQATVAALATALTLRELRAHS
In the case of B1, the turnover number (kcat) was determined as 0.0075 s⁻¹ in data set [1]; 0.0075 s⁻¹ in data set [2]; 0.0102 s⁻¹ in data set [3]; 0.00733 s⁻¹ in data set [4]; 0.0075 s⁻¹ in data set [5]; 0.00683 s⁻¹ in data set [6].
